Screening data deposited in PubChem by Broad Institute.
XiGFP reactiv = X-chromosome reactivation activator; activation, % at 7.58 µM; hit rate 0.055% among 360,000; XiGFP mouse fibroblasts, % GFP-positive cells imaging, 3 d; cells co-treated with 5-aza-dC sensitizer; scaled so ellipticine positive control = 100%;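 active = mean normalized replicate activation at least 10% and every replicate at or above 10%; inconclusive = only one of the two criteria met; inactive = mean below 10% and not all replicates reach 10%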
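System: XiGFP fibroblasts, SV40-immortalized. Medium: DMEM plus 5-aza-dC sensitizer. Doses: single point. Timing: 3 d treatment, 15 min room-temperature fixation. Control set: ellipticine 6 µM.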
rRNA inh HTS = inhibitors of bacterial rRNA selective over humanized ribosomes. E. coli WT GFP vs humanized-ribosome RFP mutants, fluorescence, 24 h; active compounds read low; DMSO median 0, no signal -100. GFP signal change (wild-type ribosome), % (concentration not given with the values). hit rate 1.6% among 350,000. AID 720706;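 active = significant combined selectivity score with lowered wild-type GFP, culture density cut under 30%, mutant RFP and density less affected; inactive = any of these conditions unmet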
SR-BI HDL uptake = mouse SR-BI HDL lipid transfer inhibition. Q61009. ldlA[mSR-BI] CHO cells, DiI-HDL uptake fluorescence, 3 h. inhibition, % at 12.5 µM. hit rate 0.96% among 320,000. AID 488896;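 active = mean replicate inhibition of at least 70% and a set share of replicates each scoring 70 or more; inconclusive = meets just one of the two criteria; inactive = fails both criteria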
dFosB act = mouse delta FosB homodimer activation; P13346; purified delta FosB, TAMRA-CDK5 oligo fluorescence polarization; percent of positive-control signal above neutral wells; activation, % at 25 µM; hit rate 0.99% among 340,000; AID 493131;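 active = mean activation above about 17%, with every replicate also reaching it, limit read from the data, passing the limit was not always enough; inconclusive = only one of the two conditions met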
Target sequence (P13346 whole entry, looked up): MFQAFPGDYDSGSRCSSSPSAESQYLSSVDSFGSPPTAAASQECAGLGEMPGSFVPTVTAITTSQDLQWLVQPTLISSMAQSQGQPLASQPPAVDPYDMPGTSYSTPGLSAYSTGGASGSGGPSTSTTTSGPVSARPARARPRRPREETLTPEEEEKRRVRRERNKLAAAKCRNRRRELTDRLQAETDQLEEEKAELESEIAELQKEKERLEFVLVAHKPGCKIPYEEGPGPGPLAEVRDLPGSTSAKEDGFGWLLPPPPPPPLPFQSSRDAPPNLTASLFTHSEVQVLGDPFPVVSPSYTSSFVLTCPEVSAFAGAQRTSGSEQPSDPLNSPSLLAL
SR-BI uptake up = enhances SR-BI lipid uptake from DiI-HDL. AID 504775. hit rate 0.096% among 320,000. activation, % at 12.5 µM. CHO ldlA[mSR-BI] cells, DiI-HDL uptake fluorescence, 3 h; 100 = double the neutral-control signal;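 active = mean replicate activation of at least 60% and every replicate at or above 60%; inconclusive = mean or all-replicate condition met, but not both; inactive = mean below 60% and not all replicates reaching 60%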
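System: CHO ldlA[mSR-BI] cells / Medium: HEPES-buffered (25 mM, pH 7.4) F12 plus 0.5% BSA / Probe or stimulus: labelled HDL, 10 µg/mL / Doses: single compound concentration, delivered by pin transfer / Schedule: 3 h, 37 °C / Measured by: DiI fluorescence, bottom read / Measure: cell-associated DiI fluorescence as measure of HDL uptake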
PvdQ inh = blocks Pseudomonas aeruginosa PvdQ acylase activity | purified PvdQ acylase, fluorescence plate reader | inhibition, % at 10 µM | hit rate 0.063% among 340,000; in the data active = inhibition above about 30%, passing the limit was not always enough; inconclusive = no clear call, values can overlap the other calls
Hits are given with their value; 0 = inactive; ? = inconclusive; - = not tested or not shown. In the library only some 2.6% were active in any assay of this set; here they are far more common.

SMILES | XiGFP reactiv | rRNA inh HTS | SR-BI HDL uptake | dFosB act | SR-BI uptake up | PvdQ inh
COc1cccc(C(=O)NCC[N+](C)(C)C)c1 | 0 | 0 | - | - | - | -
O=C(C[C@@H]1C/C=C\C[C@@H](Cc2ccc(F)cc2)C(=O)OC[C@H]2CCCN2C1=O)N[C@H](CO)Cc1ccccc1 | 0 | -18 | 0 | 0 | 0 | 0
COc1cccc(-n2c(=O)c3sccc3n(CC(=O)NC3CCCCC3)c2=O)c1 | 0 | 0 | - | 0 | - | 0
CCN(CC)c1ccc(/C=N/N2CCN(c3ccccc3OC)CC2)cc1 | 0 | 0 | 81 | 0 | 0 | 0
CC(Sc1ccc(Cl)cc1)C(=O)NNC(=O)c1ccccc1O (configuration not stated) | 0 | 0 | 97 | 0 | 0 | 0
O=C(CCNC(=O)c1ccc([N+](=O)[O-])cc1)Nc1ccc(F)c(F)c1F | 0 | 0 | 0 | 0 | 0 | 0
Nc1c(C(=O)NCc2ccc3c(c2)OCO3)nnn1Cc1ccc(Br)cc1 | 0 | 0 | - | 20 | - | 0
C=CCN1C(=O)/C(=C2/Sc3ccc(OC)cc3N2C)SC1=NCc1ccccc1 | 0 | 0 | 0 | 0 | 0 | 0
Cc1ccc(NC(=O)c2ncn(CCCN3CCN(c4ccccn4)CC3)n2)cc1C | 0 | -22 | 0 | 0 | 0 | 0
Cc1ccc(C(=O)O)cc1NCc1cccnc1 | 0 | 0 | - | - | - | -
COc1ccc(Cl)cc1NC(=O)Nc1cccc([N+](=O)[O-])c1C | - | -31.8 | 78.1 | 0 | 0 | 0
CC1CCc2c(nc3ncnn3c2NCCc2ccccc2F)C1 (configuration not stated) | 0 | 0 | 73.3 | 0 | 0 | 0
COc1ccccc1CNC(=O)C(=O)c1cn(CC(=O)N2CCCC2)c2ccccc12 | 0 | 0 | 77.8 | 0 | - | 0
COc1ccc(S(=O)(=O)N(C)C2CCN(C)CC2)cc1 | 0 | 0 | 0 | 0 | 262.8 | 0
C/C(=N\NC(=O)COc1ccc(C)cc1Br)c1cc([N+](=O)[O-])cs1 | 0 | -23.3 | 0 | 0 | 0 | 0
Cc1ccc(Cl)cc1NC(=O)C[n+]1ccc(Cc2ccc([N+](=O)[O-])cc2)cc1 | 0 | 0 | 0 | 0 | 0 | 0
COc1ccc(N2CC(O)=C(c3nc(-c4ccccc4)cs3)C2=N)cc1 | 0 | 0 | - | 0 | - | 0
O=C1NC[C@H](CCCCN2C[C@H](Cc3ccc(O)cc3)N(CCC3CCCCC3)C(=O)C2=O)N(CCc2ccc(O)cc2)C1=O | 0 | -25 | - | - | - | -
Cc1cc2ccccn2c1C(=O)c1ccc(NN)c([N+](=O)[O-])c1 | 0 | 0 | 0 | 0 | 0 | 0
CCOC(=O)c1ccc(NC(=O)C(CC)(CC)C(=O)OCC)cc1 | - | - | 0 | 0 | 0 | 0
CCCNC(=O)[C@H]1[C@H](CO)[C@H]2Cn3c(ccc(-c4cccc(F)c4)c3=O)[C@@H]1N2Cc1ccccc1F | 0 | 0 | - | - | - | -
Cc1cccc(C)c1-n1nnnc1C(C)(C)N1CCN(N=O)CC1 | 0 | 0 | 0 | 0 | 0 | 0
NC(=O)N/N=C/c1cn(-c2ccccc2)nc1-c1ccccc1 | 0 | -18 | 0 | 0 | 0 | 0
Cc1ccc(-c2cc(C(=O)N/N=C/c3ccccc3O)n[nH]2)o1 | 0 | 0 | 83.2 | 51.3 | 0 | 0
COc1cc(SC)ccc1C(=O)NC1CCCCC1 | - | - | 0 | 0 | 0 | 0
SMILES | XiGFP reactiv | rRNA inh HTS | SR-BI HDL uptake | dFosB act | SR-BI uptake up | PvdQ inh
O=C(c1ccccc1F)N1C[C@H]2[C@@H](c3ccccc31)[C@@H](CO)N2C(=O)c1cccnc1 | 0 | 0 | - | - | - | -
CC[n+]1c(/C=C/N(C)c2ccccc2)oc2ccc(F)cc21 | 0 | - | 0 | 0 | 0 | 0
COc1ccc(N2CCN(CCNC(=O)Nc3ccc([N+](=O)[O-])cc3OC)CC2)cc1 | 0 | 0 | 75.9 | 0 | 0 | 0
CO[C@H]1CN(C)C(=O)c2cc(NS(C)(=O)=O)ccc2OC[C@H](C)N(C(=O)C2CC2)C[C@@H]1C | 0 | 0 | - | - | - | -
CCN1C(=O)[C@@H]2Cc3c([nH]c4ccccc34)C(c3cc(OC)c(OC)c(OC)c3)N2C1=S (some centres not stated) | 26.5 | 0 | - | 0 | - | 0
O=C(NCc1ccc2c(c1)OCO2)c1nc(S(=O)(=O)Cc2ccccc2)ncc1Cl | 0 | 0 | 0 | 0 | 0 | 0
